Bioassay records from PubChem BioAssay.
CSN inh: blocks human CSN-mediated cullin deneddylation; inhibition, % at 12.5 µM; Q92905; Purified CSN, SCF-Nedd8-OG deneddylation, fluorescence polarization; hit rate 0.38% among 360,000;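 active means pattern-corrected inhibition above about 35%, with an unprinted fluorescence ratio check between 0.5 and 1.5, limit read from the data, passing the limit was not always enough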;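 further: 0% = enzyme with substrate and 100% = substrate without enzyme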
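Test system: purified human Csn5 enzyme expressed in HEK293T cells. Amount: 0.24 nM enzyme. Reagent: SCFSkp2-Nedd8OG substrate at 10 nM final. Schedule: 90 min incubation of compound, enzyme and substrate at room temperature. Detection: fluorescence polarization. Read-out: % inhibition of substrate cleavage by Csn5.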
rCAG binder: binds r(CAG) RNA repeats; hit rate 1.3% among 370,000; r(CAG) RNA repeat, TO-PRO-1 dye displacement fluorescence; inhibition, % at 3 µM;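 active means inhibition above the plate cutoff, the mean of all test compounds on that plate plus 3 SD, cut at about 35% in these data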;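 further: 0% = DMSO alone and 100% = 100 µM mitoxantrone as full dye displacement; higher means more dye released from RNA so lower well fluorescence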
UHRF1 MBD2 ctr: blocks human UHRF1 binding to methylated DNA | Q96T88 | UHRF1 binding to methylated oligo, TR-FRET | inhibition, % at 4.4 µM | hit rate 0.75% among 370,000; in the data active means inhibition above about 21%;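 further: UHRF1 SRA domain binding a hemimethylated CpG hairpin DNA probe; 0% = median of test compound wells and 100% = reference inhibitor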
MBD2 DNA inh: inhibitors of human MBD2 binding to methylated oligonucleotide; Q9UBB5; TR-FRET; inhibition, % at 4.4 µM; hit rate 0.31% among 370,000; AID 686964; in the data active means inhibition above about 13%
Target sequence (Q9UBB5 whole entry, looked up): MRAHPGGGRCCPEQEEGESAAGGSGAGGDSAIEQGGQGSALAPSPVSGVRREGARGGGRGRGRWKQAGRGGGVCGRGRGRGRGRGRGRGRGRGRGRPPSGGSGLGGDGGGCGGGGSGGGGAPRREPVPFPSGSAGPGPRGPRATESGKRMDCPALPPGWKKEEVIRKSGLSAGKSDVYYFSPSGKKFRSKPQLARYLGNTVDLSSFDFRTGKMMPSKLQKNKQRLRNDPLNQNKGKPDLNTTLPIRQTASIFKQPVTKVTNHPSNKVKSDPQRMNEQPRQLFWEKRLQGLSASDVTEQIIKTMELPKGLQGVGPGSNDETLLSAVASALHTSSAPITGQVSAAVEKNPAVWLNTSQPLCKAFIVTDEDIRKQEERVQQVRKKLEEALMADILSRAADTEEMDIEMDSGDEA
LEDGF integ inh: blocks HIV-1 LEDGF/p75-dependent DNA integration. TR-FRET IN-LEDGF/p75 DNA integration, Eu/Cy5. hit rate 0.64% among 370,000. AID 743269. inhibition, % at 3.7 µM;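 active means inhibition above the screen-wide mean plus 3 SD, cut at about 13% in these data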;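 further: signal is the Cy5 over europium emission ratio at 671 and 618 nm; 0% = plate median of compound wells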
ATG4B inhibitor: ATG4B (human) cysteine protease inhibition; AID 504462; ATG4B cleavage of LC3-PLA2, NBD-HPC fluorescence, 1 h; Q9Y4P1; hit rate 0.51% among 340,000; inhibition, % at 8.33 µM; in the data active means inhibition above about 40%
rCAG binder conf: r(CAG) RNA repeat binding, confirmation. TO-PRO-1 dye displacement fluorescence. shares compounds with rCAG binder. inhibition, % at 3 µM. AID 652065. hit rate 70% among 4,300;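 active means inhibition above a per-plate cutoff, the mean inhibition of sample wells plus 3 SD, cut at about 35% in these data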;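 further: loss of TO-PRO-1 fluorescence as compound displaces dye from 1x1 AA loop RNA; 0% = DMSO only wells and 100% = 100 µM mitoxantrone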
DNA CAG counter: disrupts DNA CAG TO-PRO-1 complex, flagging rCAG hits. hit rate 94% among 4,300. shares compounds with rCAG binder. d(CAG) DNA oligo TO-PRO-1 dye displacement, fluorescence. AID 652068. inhibition, % at 3 µM;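 active means inhibition above its plate's cutoff, the mean test-well inhibition plus 3 SD, cut at about 4.8% in these data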;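 further: 0% = DNA dye mix with DMSO and 100% = 100 µM mitoxantrone; hits displace the dye from DNA and so lower well fluorescence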
Numbers without * were called inactive; · = no result shown. Shown are actives, neighbours in structure and some others; about 3.1% of the full set was active somewhere.

SMILES	CSN inh	rCAG binder	UHRF1 MBD2 ctr	MBD2 DNA inh	LEDGF integ inh	ATG4B inhibitor	rCAG binder conf	DNA CAG counter
C=CCn1c(O)c(/C(C)=N/NC(=S)Nc2ccccc2)c(=O)[nH]c1=O	2.3	37.3*	-2.5	0.3	-3.4	-3.1	44.2*	13.2*
O=C(C[N+]12CCC(CC1)C(OC(=O)c1ccccc1)C2)c1ccc([N+](=O)[O-])cc1 (stereo not drawn)	-2.4	0.2	2.2	3.7	-3.2	4.0	·	·
Cn1cccc1/C=C1/C(=O)NC(=O)N(Cc2ccc(F)cc2)C1=O	-0.2	40.6*	20.0	-0.9	0.7	25.4	7.7	3.4
COC(=O)[C@H]1C[C@@]2(C)c3ccccc3N[C@H]2N1	·	1.8	9.1	6.2	5.0	·	·	·
COc1ccc(C(SCC(NC(=O)OCc2ccccc2)C(=O)O)c2ccc(OC)cc2)cc1 (stereo not drawn)	3.7	52.9*	0.1	-3.3	-3.1	·	52.5*	14.2*
COP(=S)(OC)Oc1ccc(Sc2ccc(OP(=S)(OC)OC)cc2)cc1	0.0	38.6*	13.5	1.2	4.0	-8.1	18.8	7.6*
C=CCn1c(O)c(/C(CC)=N/NC(=S)Nc2ccccc2)c(=O)[nH]c1=O	-2.8	1.1	0.6	-1.3	2.6	-3.6	·	·
O=C1NC(=O)N(Cc2ccccc2)C(=O)/C1=C\c1ccco1	27.4	47.9*	0.7	-4.3	5.5	15.7	34.8*	11.4*
O=C1NC(=O)N(Cc2ccco2)C(=O)/C1=C/c1cccn1CCOc1ccccc1Cl	21.9	49.2*	49.9*	12.1	57.3*	-5.6	11.3	5.7*
Cc1cccc(N2C(=O)/C(=C/c3ccc(N4CCN(C)CC4)o3)C(=O)NC2=S)c1C	122.6	49.4*	7.2	-4.5	14.0*	-2.8	54.6*	25.7*
O=C1NC(=O)N(c2ccccc2)C(=O)/C1=C\c1ccc([N+](=O)[O-])s1	·	43.2*	4.6	-1.9	8.1	-1.1	45.3*	18.1*
COc1ccc(CN2C(=O)NC(=O)/C(=C/c3ccoc3)C2=O)cc1	160.6	52.8*	21.3*	8.2	10.5	-2.6	45.0*	17.4*
O=c1c(C=NCc2cccs2)c(O)n(C2CCCCC2)c(=O)n1C1CCCCC1	-1.5	3.1	1.4	-4.3	0.5	-11.8	·	·
CN1C(=O)NC(=O)/C(=C\c2ccc([N+](=O)[O-])o2)C1=O	41.7	·	·	·	·	6.8	·	·
Cn1cccc1/C=C1/C(=O)NC(=O)N(Cc2ccccc2)C1=O	3.5	49.4*	-4.2	-4.4	-1.1	-4.2	4.7	3.5
CCC(C)n1c(O)c(/C=N/N2CCOCC2)c(=O)[nH]c1=S (stereo not drawn)	4.4	36.3*	-1.4	0.8	-2.0	0.4	2.3	0.1
Cc1cc2c(C(C)C)c(O)c(O)c(C=O)c2c(O)c1-c1c(C)cc2c(C(C)C)c(O)c(O)c(C=O)c2c1O	14.5	97.2*	-4.4	-6.8	66.4*	·	94.4*	80.9*
O=C(NC1CN2CCC1CC2)c1ccc(Cl)cc1 (stereo not drawn)	·	0.2	1.4	-5.0	0.4	·	·	·
COc1cc(/C=C2\C(=O)NC(=O)N(CCc3ccc(F)cc3)C2=O)ccc1O	-3.5	43.4*	1.5	5.4	-1.4	-0.4	5.0	1.2
CCC1(c2ccccc2)C(=O)N(C)C(=O)N(C)C1=O	2.0	-2.4	0.6	1.2	-2.5	-18.3	·	·
O=C(NCCN1CCC2(CC1)C(=O)NCN2c1ccccc1)c1cccnc1Cl	·	0.7	-0.7	-0.6	-2.5	·	·	·
c1ccc(Cn2nnnc2C2CN=C(c3ccccc3)c3ccccc3N2)cc1 (stereo not drawn)	·	4.8	-2.8	-2.5	-1.4	·	·	·
COc1ccc(OC)c(N2C(=O)NC(=O)/C(=C\c3ccc([N+](=O)[O-])s3)C2=O)c1	5.8	92.1*	3.1	-3.5	10.8	6.3	73.7*	33.9*
Cc1ccc(NP(=O)(Oc2ccccc2)Oc2ccccc2)cc1	-2.6	-1.5	-0.8	-5.0	-1.6	0.1	·	·
CC(C)(C)n1nnnc1C1CN=C(c2ccccc2)c2ccccc2N1 (stereo not drawn)	·	-1.3	-1.1	1.2	-1.7	·	·	·
SMILES	CSN inh	rCAG binder	UHRF1 MBD2 ctr	MBD2 DNA inh	LEDGF integ inh	ATG4B inhibitor	rCAG binder conf	DNA CAG counter
O=C(O)c1ccccc1-c1ccc(C=C2C(=O)N(c3ccccc3)C(=S)N(c3ccccc3)C2=O)o1	9.1	57.0*	12.6	5.0	1.9	1.4	61.1*	25.8*
Cn1cccc1/C=C1\C(=O)NC(=O)N(Cc2ccccc2)C1=O	0.1	40.3*	-2.6	-2.0	0.7	-1.8	6.8	2.0
O=c1c2ccccc2nc(/C=C/c2ccc(O)cc2)n1-c1ccccc1O	3.4	5.5	1.1	6.1	-1.4	27.8	·	·
CCOc1ccc(/C=C2/C(=O)NC(=O)N(CCc3ccc(F)cc3)C2=O)cc1	-0.7	35.4*	-4.4	-5.6	2.6	1.6	3.2	2.3
O=C(N/N=C1/CN2CCC1CC2)c1cc2ccccc2cc1O	10.8	48.6*	2.4	-1.3	2.2	-14.1	6.7	2.2
Cn1cccc1/C=C1/C(=O)NC(=S)N(Cc2ccc(F)cc2)C1=O	8.2	74.0*	-1.6	2.5	7.8	33.0	51.4*	30.2*
CCOc1ccc(N2C(=O)/C(=C\c3cccs3)C(=O)NC2=S)cc1	·	38.8*	8.0	8.4	2.8	3.6	8.8	7.3*
CC1CCCN(C(=O)CN2C3CCC2CC(O)(c2ccc(F)cc2)C3)C1 (stereo not drawn)	-7.4	-4.2	0.1	-1.6	4.0	-5.9	·	·
O=[N+]([O-])c1ccc(N2CCCC2)cc1N/N=C1\CN2CCC1CC2	-9.4	2.0	-20.5	-24.2	1.2	-2.0	·	·
CC(C)(C)Cc1nnc(NC(=O)COc2ccc(Cl)cc2Cl)o1	·	·	0.7	5.9	-2.3	·	·	·
Cc1cc(N2CCNC[C@@H]2C)ccc1N1CCN[C@@H](C)C1	·	2.2	0.6	-2.4	-2.7	·	·	·
